The source of these data is ChEMBL document CHEMBL3352156, “Endoplasmic reticulum stress suppressive compounds from the edible mushroom Mycoleptodonoides aitchisonii” (J Nat Prod, 2014).

Calls of active or inactive are those of the source. The rule behind the calls is not given here.

The subject of experiment [1] is N2a. Nature of the experiment: Protection against tunicamycin-induced ER-stress-dependent mouse Neuro2a cell death assessed as cell viability after 24 hrs by MTT assay. Format: functional, cell-based. An outline of the steps: (§1)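 Neuro2a cells in D-MEM with 10% FBS, seeded at 2000 cells/well and grown 24 h. Pretreated 6 h with graded compound levels in serum-free D-MEM, then stressor added to final 0.5 μg/mL tunicamycin or 10 nM thapsigargin for 24 h. MTT 0.25 mg/mL for 2 h, stopped with SDS/DMF, A570. Viability as percent of untreated cells; TG mean ± SE, n = 10−12; Tukey–Kramer tests.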

Experiment [2] concerns N2a. Nature of the experiment: Protection against thapsigargin-induced ER-stress-dependent mouse Neuro2a cell death assessed as cell viability at > 50 uM after 24 hrs by MTT assay. The format is functional, cell-based. An outline of the steps: as §1
A general note: Formazan colour is commonly taken as a measure of viable cells.

For `CC1=C(C(C)O)C(O)OC1=O` (stereo unspecified), the result in the experiment on N2a [1] was inactive. Besides, in the experiment with N2a [2], the outcome was Active.
For `OCC[C@H](O)[C@H](O)Cc1ccccc1`, in that order: “inactive” and “Active”.
The corresponding values for `CC1=C(CO)C(C)(O)OC1=O` (stereo unspecified) are “inactive” and “Active”.
The corresponding values for `OCC[C@H](O)CCc1ccccc1` are “inactive” and “Active”.
In the case of `C[C@@H](O)[C@H]1COC(=O)[C@@H]1C`, the outcome with N2a [1] was inactive. The result with N2a [2] was Active.
In the case of `CC(=O)[C@@H]1COC(=O)[C@@H]1C`, the result with N2a [1] and in the experiment with N2a [2] was inactive.
For the compound `CC1=C(C)C(C)(O)OC1=O` (stereo unspecified), in the experiment with N2a [1], the outcome was inactive. The result in the experiment on N2a [2] was Active.
For `CC(=O)[C@@H]1COC(=O)[C@H]1C`, in that order: “inactive” and “Active”.
